Measured values as given in ChEMBL document CHEMBL5329164, “Design, synthesis, and evaluation of BTK-targeting PROTACs with optimized bioavailability in vitro and in vivo” (RSC Med Chem, 2023).
Each block holds one compound with its values, some of them ahead of it.

Assays:
[1] = Apparent permeability across basal to apical side in MDCK-II cells assessed as compound recovery at 10 uM measured for 120 mins by LC-MS/MS analysis; type: ADME, cell-based, Canis lupus familiaris; conditions: dog, read-out: Drug recovery
In short: (§1)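 MDCK monolayers were grown on Transwell inserts (5 x 10^4 cells/cm²) and used at day 5. Compound at 10 μM in HBSS with 10 mM Hepes, pH 7.40, was dosed apically or basolaterally and incubated at 37±1 °C. Receiver and donor samples were taken at 120 min and quantified by LC-MS/MS against an internal standard. Lucifer yellow passage below 1% confirmed monolayer integrity.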

[2] = Apparent permeability across apical to basal side in MDCK-II cells assessed as compound recovery at 10 uM measured for 120 mins by LC-MS/MS analysis; type: ADME, cell-based, Canis lupus familiaris; conditions: dog, read-out: Drug recovery; in short: as §1
[3] = Stability in human liver microsomes assessed as half life at 1 uM preincubated for 10 mins followed by reaction initiation measured upto 60 mins in presence of NADPH; type: ADME, Microsome; conditions: time < 70 min
In short: (§2)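 Compound at 1 μM final was incubated with 0.5 mg/mL mouse, rat, dog, monkey or human liver microsomes in 100 mM PBS, pH 7.4, with 1 mM NADPH at 37 °C after a 10 min preincubation. Reactions were stopped at 0, 5, 15, 30 and 60 min with ice-cold acetonitrile containing tolbutamide. Supernatants were taken for bioanalysis.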

[4] = Apparent volume of distribution in BALB/c mouse at 2 mg/kg, iv measured for 24 hrs by LCMS analysis; type: ADME, organism-based; conditions: in vivo, read-out: Vz
In short: (§3)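 Male Balb/c mice, 9 per group, dosed intravenously at 2 mg/kg. Blood was drawn into EDTA-K2 tubes at 0.083, 0.25, 0.5, 1, 2, 4, 6, 8 and 24 h. Plasma was separated by centrifugation at 2000 g for 10 min and precipitated with acetonitrile containing tolbutamide internal standard. Analysis was by LC-MS on a polar C18 column with a water/acetonitrile 0.1% formic acid gradient.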

[5] = Stability in mouse liver microsomes assessed as intrinsic clearance measured per mg protein at 1 uM preincubated for 10 mins followed by reaction initiation measured upto 60 mins in presence of NADPH; type: ADME, Microsome; conditions: time < 70 min, read-out: CLH; in short: as §2
[6] = AUClast in BALB/c mouse at 5 mg/kg, po measured for 24 hrs by LCMS analysis; type: ADME, organism-based; set-up: dose 5 mg/kg, time 24 hrs, route po; conditions: in vivo
In short: (§4)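 Male Balb/c mice, 9 per group, dosed intragastrically at 5 mg/kg; the same compounds were also given iv at 2 mg/kg. Blood was drawn into EDTA-K2 tubes at 0.25, 0.5, 1, 2, 4, 6, 8 and 24 h. Plasma proteins were precipitated with acetonitrile containing tolbutamide. Quantification was by LC-MS on a C18 column with a formic acid water/acetonitrile gradient.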

[7] = Stability in monkey liver microsomes assessed as intrinsic clearance measured per mg protein at 1 uM preincubated for 10 mins followed by reaction initiation measured upto 60 mins in presence of NADPH; type: ADME, Macaca mulatta, Microsome; conditions: rhesus monkey, time < 70 min, read-out: CLH; in short: as §2
[8] = Stability in monkey liver microsomes assessed as half life at 1 uM preincubated for 10 mins followed by reaction initiation measured upto 60 mins in presence of NADPH; type: ADME, Macaca mulatta, Microsome; conditions: rhesus monkey, time < 70 min; in short: as §2
[9] = Apparent permeability across basal to apical side in MDCK-II cells at 10 uM measured for 120 mins by LC-MS/MS analysis; type: ADME, cell-based, Canis lupus familiaris; conditions: dog
In short: (§5)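 MDCK monolayers were grown on Transwell inserts (5 x 10^4 cells/cm²) and used at day 5. Compound at 10 μM in HBSS with 10 mM Hepes, pH 7.40, was dosed apically or basolaterally and incubated at 37±1 °C. Lucifer yellow passage below 1% confirmed monolayer integrity.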

[10] = Stability in dog liver microsomes assessed as half life at 1 uM preincubated for 10 mins followed by reaction initiation measured upto 60 mins in presence of NADPH; type: ADME, Canis lupus familiaris, Microsome; conditions: time < 70 min; in short: as §2
[11] = Half life in BALB/c mouse at 5 mg/kg, po measured for 24 hrs by LCMS analysis; type: ADME, organism-based; conditions: in vivo; in short: as §4
[12] = AUClast in BALB/c mouse at 2 mg/kg, iv measured for 24 hrs by LCMS analysis; type: ADME, organism-based; set-up: time 24 hrs, dose 2 mg/kg, route iv; conditions: in vivo; in short: as §3
[13] = Cmax in BALB/c mouse at 5 mg/kg, po measured for 24 hrs by LCMS analysis; type: ADME, organism-based; set-up: dose 5 mg/kg, time 24 hrs, route po; conditions: in vivo; in short: as §4
[14] = Stability in rat liver microsomes assessed as intrinsic clearance measured per mg protein at 1 uM preincubated for 10 mins followed by reaction initiation measured upto 60 mins in presence of NADPH; type: ADME, Microsome; conditions: time < 70 min, read-out: CLH; in short: as §2
[15] = Oral bioavailability in BALB/c mouse at 5 mg/kg measured for 24 hrs by LCMS analysis; type: ADME, organism-based; conditions: in vivo; in short: as §4
[16] = Stability in human liver microsomes assessed as intrinsic clearance measured per mg protein at 1 uM preincubated for 10 mins followed by reaction initiation measured upto 60 mins in presence of NADPH; type: ADME, Microsome; conditions: time < 70 min, read-out: CLH; in short: as §2
[17] = Apparent permeability across apical to basal side in MDCK-II cells at 10 uM measured for 120 mins by LC-MS/MS analysis; type: ADME, cell-based, Canis lupus familiaris; conditions: dog; in short: as §5
[18] = Stability in mouse liver microsomes assessed as half life at 1 uM preincubated for 10 mins followed by reaction initiation measured upto 60 mins in presence of NADPH; type: ADME, Microsome; conditions: time < 70 min; in short: as §2
[19] = Stability in dog liver microsomes assessed as intrinsic clearance measured per mg protein at 1 uM preincubated for 10 mins followed by reaction initiation measured upto 60 mins in presence of NADPH; type: ADME, Canis lupus familiaris, Microsome; conditions: time < 70 min, read-out: CLH; in short: as §2
[20] = Clearance in BALB/c mouse at 2 mg/kg, iv measured for 24 hrs by LCMS analysis; type: ADME, organism-based; conditions: in vivo; in short: as §3
[21] = Tmax in BALB/c mouse at 5 mg/kg, po measured for 24 hrs by LCMS analysis; type: ADME, organism-based; conditions: in vivo; in short: as §4
[22] = Stability in rat liver microsomes assessed as half life at 1 uM preincubated for 10 mins followed by reaction initiation measured upto 60 mins in presence of NADPH; type: ADME, Microsome; conditions: time < 70 min; in short: as §2
[23] = Half life in BALB/c mouse at 2 mg/kg, iv measured for 24 hrs by LCMS analysis; type: ADME, organism-based; conditions: in vivo; in short: as §3
[24] = molecular target: T1, Protein cereblon/Tyrosine-protein kinase BTK (Homo sapiens) (UniProt Q06187+Q96SW2); experiment: PROTAC activity at CRBN/ BTK in human Ramos cells assessed as induction of BTK degradation at 100 nM incubated for 24 hrs by immunoblot analysis relative to control; type: cell-based
T1 sequence (Q06187 2-659 limits assumed): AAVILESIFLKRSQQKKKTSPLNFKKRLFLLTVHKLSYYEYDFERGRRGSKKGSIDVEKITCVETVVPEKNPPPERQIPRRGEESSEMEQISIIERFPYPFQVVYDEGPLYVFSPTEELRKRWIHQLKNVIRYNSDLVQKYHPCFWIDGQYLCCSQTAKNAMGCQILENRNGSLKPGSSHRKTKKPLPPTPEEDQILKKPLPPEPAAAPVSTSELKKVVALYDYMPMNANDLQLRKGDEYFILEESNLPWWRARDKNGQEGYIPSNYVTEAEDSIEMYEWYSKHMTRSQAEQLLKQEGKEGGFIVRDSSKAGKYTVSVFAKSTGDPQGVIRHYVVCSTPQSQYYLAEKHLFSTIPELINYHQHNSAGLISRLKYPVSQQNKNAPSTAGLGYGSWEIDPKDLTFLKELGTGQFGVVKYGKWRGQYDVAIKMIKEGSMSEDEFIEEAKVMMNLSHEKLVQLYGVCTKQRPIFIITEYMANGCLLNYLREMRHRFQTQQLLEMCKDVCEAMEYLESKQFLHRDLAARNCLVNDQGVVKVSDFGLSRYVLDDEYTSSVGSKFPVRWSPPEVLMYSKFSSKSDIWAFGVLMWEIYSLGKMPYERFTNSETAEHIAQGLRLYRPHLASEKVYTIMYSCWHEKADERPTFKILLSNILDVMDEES
T1 sequence (Q96SW2 whole entry partner): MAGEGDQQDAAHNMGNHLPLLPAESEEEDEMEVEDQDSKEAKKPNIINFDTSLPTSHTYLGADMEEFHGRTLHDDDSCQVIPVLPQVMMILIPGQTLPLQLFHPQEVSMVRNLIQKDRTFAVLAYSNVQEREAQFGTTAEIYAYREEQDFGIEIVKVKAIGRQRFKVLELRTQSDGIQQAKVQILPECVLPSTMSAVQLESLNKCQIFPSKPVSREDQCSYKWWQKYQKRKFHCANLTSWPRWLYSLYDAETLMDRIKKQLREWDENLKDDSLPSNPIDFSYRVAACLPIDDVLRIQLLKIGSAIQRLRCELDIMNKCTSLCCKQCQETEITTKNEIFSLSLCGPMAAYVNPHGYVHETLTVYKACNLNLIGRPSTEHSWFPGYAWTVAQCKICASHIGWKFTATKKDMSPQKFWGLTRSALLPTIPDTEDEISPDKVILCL
In short: (§6)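 Ramos cells in supplemented RPMI 1640 were plated at 3×10^5 cells/well and treated with compound for 24 h. Lysates in SDS sample buffer were heated at 100 °C for 15 min and run on 10% SDS-PAGE, then transferred to PVDF. Membranes were probed overnight at 4 °C for BTK, GSPT1 and β-actin.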

[25] = molecular target: T1, Protein cereblon/Tyrosine-protein kinase BTK (Homo sapiens); experiment: PROTAC activity at CRBN/ BTK in human Ramos cells assessed as induction of BTK degradation at 300 nM incubated for 24 hrs by immunoblot analysis relative to control; type: cell-based; in short: as §6
[26] = molecular target: T1, Protein cereblon/Tyrosine-protein kinase BTK (Homo sapiens); experiment: PROTAC activity at CRBN/ BTK in human Ramos cells assessed as induction of BTK degradation at 500 nM incubated for 24 hrs by immunoblot analysis relative to control; type: cell-based; in short: as §6
[27] = Solubility in DMSO:Cremophor EL:1xPBS mixture at 10 mg/ml; type: physicochemical
[28] = Solubility in DMSO:Cremophor EL:1xPBS mixture at 10 mg/ml incubated for 7 days; type: physicochemical; conditions: 168 h, time 7 day
[29] = molecular target: T1, Protein cereblon/Tyrosine-protein kinase BTK (Homo sapiens); experiment: PROTAC activity at CRBN/ BTK in human Ramos cells assessed as induction of BTK degradation at 250 nM incubated for 24 hrs by immunoblot analysis relative to control; type: cell-based; in short: as §6

Compound: CC(C)NCC(O)COc1ccc(CC(N)=O)cc1 (stereo unspecified) [ATENOLOL]
recovery at 2 h, 10 µM [1]: 99.5%
recovery at 2 h, 10 µM [2]: 94.4%

Compound: Nc1ncnc2c1c(-c1ccc(Oc3ccccc3)cc1)nn2C1CCN(C(=O)Cc2ccc(Nc3ccc4c(c3)CN(C3CCC(=O)NC3=O)C4=O)cc2)CC1 (stereo unspecified)
half-life at 1 µM [3]: 9.46 min
Vd [4]: 1.74 L/kg
microsomal CLint at 1 µM [5]: 107 µL/min/mg
AUC(0-t) at 24 h [6]: 103 ng·h/mL
microsomal CLint at 1 µM [7]: 156 µL/min/mg
half-life at 1 µM [8]: 8.91 min
Papp B→A at 2 h, 10 µM [9]: 0.25 ×10⁻⁶ cm/s
half-life at 1 µM [10]: 28.5 min
half-life [11]: 87 min
AUC(0-t) at 24 h [12]: 8120 ng·h/mL
Cmax [13]: 83.2 ng/mL
microsomal CLint at 1 µM [14]: 55.9 µL/min/mg
bioavailability [15]: 0.51%
recovery at 2 h, 10 µM [1]: 101%
microsomal CLint at 1 µM [16]: 147 µL/min/mg
Papp A→B at 2 h, 10 µM [17]: 0.003 ×10⁻⁶ cm/s
half-life at 1 µM [18]: 13 min
microsomal CLint at 1 µM [19]: 48.7 µL/min/mg
clearance [20]: 4.08 mL/min/kg
Tmax [21]: 30 min
recovery at 2 h, 10 µM [2]: 98.5%
half-life at 1 µM [22]: 24.8 min
half-life [23]: 296 min

Compound: Nc1ncnc2c1c(-c1ccc(Oc3ccccc3)cc1)nn2[C@@H]1CCCN(C(=O)c2ccc(Nc3ccc4c(c3)CN(C3CCC(=O)NC3=O)C4=O)cc2)C1 (stereo partly specified)
Activity [24]: 6.9%
Activity [25]: 12%

Compound: COCCc1ccc(OCC(O)CNC(C)C)cc1 (stereo unspecified) [METOPROLOL]
Papp B→A at 2 h, 10 µM [9]: 11.3 ×10⁻⁶ cm/s
recovery at 2 h, 10 µM [1]: 95.9%
Papp A→B at 2 h, 10 µM [17]: 21.1 ×10⁻⁶ cm/s
recovery at 2 h, 10 µM [2]: 97.1%

Compound: C=CC(=O)N1CCC[C@@H](n2nc(-c3ccc(Oc4ccccc4)cc3)c3c(N)ncnc32)C1 [IBRUTINIB]
solubility [27]: Soluble
solubility [28]: Insoluble

The next lines start with the values.

Activity [26]: 100%
Compound: Nc1ncnc2c1c(-c1ccc(Oc3ccccc3)cc1)nn2[C@@H]1CCCN(C(=O)Nc2ccc3c(c2)C(=O)N(C2CCC(=O)NC2=O)C3=O)C1 (stereo partly specified)

Activity [26]: 38.8%
Activity [29]: 38.4%
Compound: Nc1ncnc2c1c(-c1ccc(Oc3ccccc3)cc1)nn2[C@@H]1CCCN(C(=O)c2ccc(-c3ccc(Nc4ccc5c(c4)C(=O)N(C4CCC(=O)NC4=O)C5=O)cc3)cc2)C1 (stereo partly specified)
